Assay results gathered from unrelated publications.
Target: SRSF protein kinase 2 (SRPK2, Homo sapiens, UniProt P78362)

Structure (SMILES) | test | setting | measurement | result
C[C@@H]1CN(c2cc(-c3n[nH]c4ccc(OC5(C)CC5)cc34)ncn2)C[C@H](C)O1 | cell-free assay, competition with immobilised ligand | 0.1 µM | remaining binding | 79%
O=C1NC(=O)c2cc(Nc3ccc(F)cc3)c(Nc3ccc(F)cc3)cc21 | cell-free assay | 0.5 µM | remaining signal | 92.3%
COc1cc(-c2cc(-c3ccc(N4CCNCC4)cc3)cnc2C)cc(OC)c1OC | enzyme activity, inhibitor | 0.1 µM | inhibition | 2%
Cc1ccc(C(=O)Nc2ccc(CN3CCN(C)CC3)c(C(F)(F)F)c2)cc1C#Cc1cnc2cccnn12 | enzyme activity, inhibitor | 23.5 nM | remaining activity | 94%
CC1(C)NC(=O)c2[nH]c3c(Cl)c(Cl)ccc3c2C1C#N (stereo not drawn) | thermal stability, DSF | 10 µM | ΔTm | 0.4 °C
O=C(Nc1cnn(-c2csc(C(=O)NC3COC3)c2)c1)Nc1ccccc1Cl | enzyme activity, inhibitor | 5 µM | remaining activity | 95.6%
CN([C@@H]1CCc2c(CC(=O)O)c3ccccc3n2C1)S(=O)(=O)c1ccc(F)cc1 | cell-free assay, competition with immobilised ligand | 1 µM | remaining binding | 100%
CNC(=O)c1cc(Oc2ccc(NC(=O)Nc3ccc(Cl)c(C(F)(F)F)c3)cc2)ccn1 | enzyme activity, inhibitor | 0.3 µM | inhibition | 2%
O=C1Nc2ccc(Cl)cc2C1=Cc1cc(Cl)c(O)c(Cl)c1 | cell-free assay | 0.5 µM | remaining signal | 95.2%
Cn1c2c(c3ccc(Cl)c(Cl)c31)C(C#N)C1(CCCCC1)NC2=O (racemic) | thermal stability, DSF | 10 µM | ΔTm | 0.2 °C
CC(C)(C)c1nc(-c2cccc(NS(=O)(=O)c3c(F)cccc3F)c2F)c(-c2ccnc(N)n2)s1 | enzyme activity, inhibitor, radiometric | 1 µM | remaining activity | 111%
O=C(O)c1cc(-c2ccc(C3CCNCC3)cc2)c2ccc(-c3ccc(C(F)(F)F)cc3)cc2c1 | cell-free assay, competition with immobilised ligand | 1 µM | remaining binding | 100%
CC(C)(O)[C@H]1CC[C@H](Nc2ccc3ncc(-c4cccc(C(F)(F)F)c4)n3n2)CC1 | enzyme activity, inhibitor | 1 µM | remaining activity | 94.5%
Cc1cc(-n2nc(Cc3cc(F)cc(C(F)(F)F)c3)nc2C)ccc1C(N)=O | cell-free assay, competition with immobilised ligand | 1 µM | remaining binding | 100%
CCN(CC)CCNC(=O)c1c(C)[nH]c(/C=C2\C(=O)Nc3ccc(F)cc32)c1C | enzyme activity, inhibitor | 10 µM | inhibition | 37%
Cn1c2c(Cl)c(Cl)ccc2c2cc[nH]c(=O)c21 | thermal stability, DSF | 10 µM | ΔTm | -0.2 °C
Cc1cnc(NC2CCOCC2)nc1-n1cnc(C(=O)NC(CN)c2cc(F)cc(Cl)c2)c1 (stereo not drawn) | enzyme activity, inhibitor, radiometric | 1 µM | remaining activity | 101%
N#CC1(c2ccccn2)CCN(Cc2cc(C(=O)N3CCCC3)c(=O)n3ccccc23)CC1 | cell-free assay, competition with immobilised ligand | 1 µM | remaining binding | 84%
CN1CC(Oc2cnc(C#N)cc2-c2ccn3nc(NC(=O)C4CC4)cc3c2)C1 | enzyme activity, inhibitor | 1 µM | inhibition | 6%
Cn1c2c(c3ccccc31)C(C#N)C(C)(C)NC2=O (stereo not drawn) | thermal stability, DSF | 10 µM | ΔTm | 0 °C
CCC(=N\O)/C(C)=C/c1ccc(F)cc1 | cell-free assay, competition with immobilised ligand | 1 µM | remaining binding | 75%
